In ChEMBL document CHEMBL1124084, “Studies on scavengers of active oxygen species. 1. Synthesis and biological activity of 2-O-alkylascorbic acids” (J Med Chem, 1988):
pIC50: −log10 of the molar value. Values belong to the compound of their own block, whether it stands above or below them.

Columns and labels:
[1] = system: Rattus norvegicus; test: Effect of AOS scavenger on ventricular fibrillation (VF), arrhythmias induced by ischemia-reperfusion in anesthetized rat, duration at 10 mg/kg; format: functional, Cardiac ventricle
[2] = system: Rattus norvegicus; test: Effect of AOS scavenger on ventricular fibrillation (VF), arrhythmias induced by ischemia-reperfusion in anesthetized rat, frequency, times at 10 mg/kg; format: functional, Cardiac ventricle; conditions: 10 mg/kg
[3] = system: Rattus norvegicus; test: Effect of AOS scavenger on ventricular tachycardia (VT),arrhythmias induced by ischemia-reperfusion in anesthetized rat incidence at 10 mg/kg; 4/5; format: functional, Cardiac ventricle
[4] = system: Rattus norvegicus; test: Effect of AOS scavenger on ventricular tachycardia (VT), arrhythmias induced by ischemia-reperfusion in anesthetized rat, frequency, times at 10 mg/kg; format: functional, Cardiac ventricle
[5] = system: Rattus norvegicus; test: Effect of AOS scavenger on ventricular fibrillation (VF),arrhythmias induced by ischemia-reperfusion in anesthetized rat, incidence at 10 mg/kg; 5/5; format: functional, Cardiac ventricle
[6] = system: Rattus norvegicus; test: Effect of AOS scavenger on premeture ventricular complexes PVCs, arrhythmias induced by ischemia-reperfusion in anesthetized rat, duration at 10 mg/kg; format: functional, Cardiac ventricle; conditions: 10 mg/kg
[7] = species: Rattus norvegicus; test: Inhibition of lipid peroxidation was determined with rat brain tissue homogenates.; format: functional
In short: (§1)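 Brains excised from male SD rats (12 weeks), exsanguinated under pentobarbital anesthesia; 5% homogenate in phosphate buffer pH 7.4 incubated with test drug 1 h at 37 °C; lipid peroxide quantified by thiobarbituric acid method.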

[8] = system: Rattus norvegicus; test: Effect of AOS scavenger on ventricular tachycardia (VT),arrhythmias induced by ischemia-reperfusion in anesthetized rat, duration at 10 mg/kg; format: functional, Cardiac ventricle; conditions: 10 mg/kg
[9] = species: Rattus norvegicus; test: Antilipid peroxidation was determined; format: functional
In short: (§2)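 Rat brain lipid peroxidation: brains from male SD rats (12 weeks old), exsanguinated under pentobarbital anaesthesia, homogenized to 5% in phosphate buffer pH 7.4. Homogenate incubated with test drug at 37 °C for 1 h. Lipid peroxide quantified by the thiobarbituric acid method.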

[10] = species: Rattus norvegicus; test: Inhibition of lipid peroxidation was determined with rat brain tissue homogenates; format: functional; in short: as §1
[11] = system: Rattus norvegicus; test: Effect of AOS scavenger on arrhythmias induced by ischemia-reperfusion in anesthetized rat measured as ventricular tachycardia (VT), frequency, times at 3 mg/kg; format: functional, Cardiac ventricle
[12] = system: Rattus norvegicus; test: Effect of AOS scavenger on ventricular fibrillation (VF), arrhythmias induced by ischemia-reperfusion in anesthetized rat, incidence at 3 mg/kg; format: functional, Cardiac ventricle
[13] = system: Rattus norvegicus; test: Effect of AOS scavenger on ventricular fibrillation (VF), arrhythmias induced by ischemia-reperfusion in anesthetized rat, incidence at 3 mg/kg; 6/6; format: functional, Cardiac ventricle
[14] = system: Rattus norvegicus; test: Effect of AOS scavenger on arrhythmias induced by ischemia-reperfusion in anesthetized rat measured as ventricular tachycardia (VT), incidence at 3 mg/kg; 6/6; format: functional, Cardiac ventricle
[15] = system: Rattus norvegicus; test: Effect of AOS scavenger on premeture ventricular complexes PVCs, arrhythmias induced by ischemia-reperfusion in anesthetized rat, duration at 3 mg/kg; format: functional, Cardiac ventricle
[16] = species: Rattus norvegicus; test: Reducing activity determined by the use of stable radical alpha,alpha-di-phenyl-beta-picrylhydrazyl (DPPH); format: functional, organism-based
In short: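 Compound mixed with equimolar α,α-diphenyl-β-picrylhydrazyl; absorbance at 517 nm read after 20 min; reducing activity taken as absorbance difference from control.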

[17] = system: Rattus norvegicus; test: Effect of AOS scavenger on arrhythmias induced by ischemia-reperfusion in anesthetized rat measured as ventricular tachycardia (VT), duration at 3 mg/kg; format: functional, Cardiac ventricle
[18] = species: Rattus norvegicus; test: Antilipid peroxidation was measured at 10e-5 M concentration; format: functional; in short: as §2
[19] = Reducing activity determined by the use of stable radical alpha,alpha-di-phenyl-beta-picrylhydrazyl (DPPH); design: concentration or dose not given beside the values
[20] = system: Rattus norvegicus; test: Effect of AOS scavenger on ventricular fibrillation (VF), arrhythmias induced by ischemia-reperfusion in anesthetized rat, duration at 3 mg/kg; format: functional, Cardiac ventricle
[21] = system: Rattus norvegicus; test: Effect of AOS scavenger on ventricular tachycardia (VT), arrhythmias induced by ischemia-reperfusion in anesthetized rat, incidence at 3 mg/kg; 8/10; format: functional, Cardiac ventricle
[22] = system: Rattus norvegicus; test: Effect of AOS scavenger on ventricular fibrillation (VF), arrhythmias induced by ischemia-reperfusion in anesthetized rat, incidence at 3 mg/kg; 8/10; format: functional, Cardiac ventricle
[23] = system: Rattus norvegicus; test: Effect of AOS scavenger on ventricular tachycardia (VT), arrhythmias induced by ischemia-reperfusion in anesthetized rat, duration at 3 mg/kg; format: functional, Cardiac ventricle
[24] = system: Rattus norvegicus; test: Effect of AOS scavenger on ventricular tachycardia (VT), arrhythmias induced by ischemia-reperfusion in anesthetized rat, frequency, times at 3 mg/kg; format: functional, Cardiac ventricle
[25] = system: Rattus norvegicus; test: Effect of AOS scavenger on ventricular fibrillation (VF), arrhythmias induced by ischemia-reperfusion in anesthetized rat, frequency, times at 3 mg/kg; format: functional, Cardiac ventricle

pIC50 [7]: 5.01
SMILES: CCCCCCCCCCCCCCCCCCOC1=C(O)[C@@H](C(O)CO)OC1=O (stereo in doubt; 8) [listing 1 of 2 here]
Duration [1]: 122.4 s
Frequency [2]: 1.6
Incidence [3]: 4 N
Frequency [4]: 3.8
Incidence [5]: 5 N
PVCs [6]: < 4 PVCs/min
Duration [8]: 11.8 s

pIC50 [10]: 5.27
SMILES: CCCCCCCCCCCCOC1=C(O)OC(C(O)CO)C1=O (configuration not stated)
Antilipid peroxidation [9]: 67.4%

pIC50 [10]: 5.07
SMILES: CCCCCCCCCCCCCCCCCCOC1=C(O)O/C(=C\CO)C1=O
Antilipid peroxidation [18]: 53.5%

pIC50 [10]: 4.89
SMILES: CCCCCCCCCCOC1=C(O)OC(C(O)CO)C1=O (configuration not stated)
Antilipid peroxidation [9]: 42.5%

pIC50 [10]: 4.57
SMILES: CCCCCCCCCOC1=C(O)OC(C(O)CO)C1=O (configuration not stated)
Antilipid peroxidation [9]: 22.4%

pIC50 [10]: 5.33
SMILES: CCCCCCCCCCCCCCCCCCCCOC1=C(O)OC(C(O)CO)C1=O (configuration not stated)
Antilipid peroxidation [9]: 75.8%
Reducing activity [19]: 95.3%

The remaining lines, values behind:

SMILES: CCCCCCOc1ccc(COC2=C(O)OC(C(O)CO)C2=O)cc1 (configuration not stated)
Antilipid peroxidation [9]: 38.8%

SMILES: CCCCCCCCCCCCCCCCCCOC1=C(O)[C@@H](C(O)CO)OC1=O (stereo in doubt; 8) [listing 2 of 2 here]
Antilipid peroxidation [9]: 44.7%

SMILES: O=C1O[C@H]([C@@H](O)CO)C(O)=C1O [ASCORBIC ACID]
Frequency [11]: 3.7
Duration [12]: 41.4 s
Frequency [12]: 4
Incidence [13]: 6 N
Antilipid peroxidation [9]: -71%
Incidence [14]: 6 N
Activity [15]: 7.4 min
Reducing activity [16]: 93.4%
Duration [17]: 8.2 s

SMILES: CCCCCCCCOC1=C(O)OC(C(O)CO)C1=O (configuration not stated)
Antilipid peroxidation [18]: 1.6%
Reducing activity [19]: 93.9%

SMILES: Cc1c(C)c2c(c(C)c1O)CC[C@@](C)(CCC[C@H](C)CCC[C@H](C)CCCC(C)C)O2 [ALPHA-TOCOPHEROL]
Antilipid peroxidation [9]: 52%
Activity [15]: 23.3 min
Duration [20]: 111.1 s
Incidence [21]: 8 N
Incidence [22]: 8 N
Duration [23]: 7.4 s
Frequency [24]: 3.1
Frequency [25]: 2.1
Reducing activity [19]: 72%

SMILES: CCCCCCCCCCCCCCCCCCOC1=C(OC)C(C(O)CO)OC1=O (configuration not stated)
Antilipid peroxidation [18]: 12.5%
